Source: paper PMC11947739 (Alzheimer's & Dementia : Translational Research & Clinical …, 2025)

What was measured:
[1] = system: neurology patients / AD patients; settings: ref 1-8 of Supporting Data; cited from earlier work
human 5-HT2b receptor = human 5-HT2b receptor (Homo sapiens, UniProt P41595); test: 5-HT2bR competitive radioligand binding, [125I]
h5-HT2b and m5-HT2b = test: Gq activation and β-arrestin-1 recruitment, statements covering both species; format: cell-based, human and mouse; settings: absence of an activator
Outline: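 Human and mouse 5-HT2b receptors were tested in cells. Serotonin-driven Gq activation and β-arrestin-1 recruitment were read across increasing test compound concentrations. The same read-outs were taken with vehicle and no activator to capture basal (inverse agonist) activity. Data are mean ± SEM of three to four independent experiments, each in duplicate or triplicate. EC50 and Emax were derived.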

human 5-HT2b receptor, sequence (P41595 whole entry): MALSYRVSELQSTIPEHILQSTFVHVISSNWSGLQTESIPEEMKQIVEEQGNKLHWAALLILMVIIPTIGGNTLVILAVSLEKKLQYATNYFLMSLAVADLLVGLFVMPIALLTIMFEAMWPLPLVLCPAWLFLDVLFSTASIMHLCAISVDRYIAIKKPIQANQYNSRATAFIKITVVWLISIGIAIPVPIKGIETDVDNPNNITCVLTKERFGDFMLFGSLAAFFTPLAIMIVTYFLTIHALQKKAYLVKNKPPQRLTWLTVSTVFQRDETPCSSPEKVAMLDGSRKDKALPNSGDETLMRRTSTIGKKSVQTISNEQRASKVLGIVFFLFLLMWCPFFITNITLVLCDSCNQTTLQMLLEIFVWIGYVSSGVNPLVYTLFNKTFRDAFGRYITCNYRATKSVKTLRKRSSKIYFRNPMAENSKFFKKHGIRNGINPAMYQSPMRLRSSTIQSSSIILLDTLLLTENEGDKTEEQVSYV

IC50 (human 5-HT2b receptor) [nM] | SMILES | Risk for cardiotoxicity, drowsiness, or weight gain [1] | Basal (constitutive) 5-HT2bR activity (h5-HT2b and m5-HT2b)
863 ± 8 | Cc1cc(-c2ccccc2)nnc1NCCN1CCOCC1 [minaprine] | low risk | 
 | Cc1nc2n(c(=O)c1CCN1CCC(c3noc4cc(F)ccc34)CC1)CCCC2 [risperidone] |  | inhibited basal 5‐HT2bR
